High-throughput results (PubChem)
Only some compounds are listed: those with a hit (about 3.7% of all), similar ones and a draw of the others.
MC4R barr agon = MC4R agonists recruiting beta-arrestin, primary screen, cell-based, luminescence, agonist arm of biased-ligand search; Melanocortin receptor 4 (Homo sapiens), P32245; activation, % at 8.9 µM; U2OS MC4R beta-arrestin complementation; percent of melanotan II response, DMSO zero; 0.98% of 360,000 active;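 active means activation above a per-plate cutoff, the mean activation of sample wells on that plate plus 3 SD, cut at about 8% in these data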
Target sequence (P32245 whole entry, looked up): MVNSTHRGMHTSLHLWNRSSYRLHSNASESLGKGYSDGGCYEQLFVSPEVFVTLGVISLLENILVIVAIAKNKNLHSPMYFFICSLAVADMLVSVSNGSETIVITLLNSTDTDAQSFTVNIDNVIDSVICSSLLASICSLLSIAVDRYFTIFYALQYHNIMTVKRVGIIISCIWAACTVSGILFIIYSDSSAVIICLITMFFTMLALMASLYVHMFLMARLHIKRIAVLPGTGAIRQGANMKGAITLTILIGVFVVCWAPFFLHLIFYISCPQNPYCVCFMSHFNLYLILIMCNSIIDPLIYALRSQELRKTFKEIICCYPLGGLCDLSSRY
EBI2 antag = EBI2 receptor antagonists, beta-arrestin recruitment, primary screen, cell-based, luminescence, 7a,25-OHC stimulation, uHTS | 0.81% of 360,000 active | G-protein coupled receptor 183 (Homo sapiens), P32249 | inhibition, % at 5 µM | 7a,25-OHC stimulated; in the data active means inhibition above about 38%;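 further: enzyme fragment complementation signal reports receptor beta-arrestin coupling in cells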
Exocytosis inh = LAMP-1 surface exposure blockers, TALL-104 cells – cell-based, flow cytometry, MLPCN library, primary screen; TALL-104 LAMP-1 surface exposure; cells stimulated with thapsigargin and PMA; inhibition, % at 10 µM; 0.66% of 360,000 active; AID 651702, 2012;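 active means inhibition above about 55%, limit read from the data; inconclusive means no clear call, values can overlap the other calls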
MC4R antagonist = MC4R antagonists of cAMP signaling, primary screen, cell-based, TR-FRET, antagonist arm of biased-ligand search; Melanocortin receptor 4 (Homo sapiens), P32245; MC4R-expressing cells, MTII-stimulated cAMP, LANCE TR-FRET; inhibition, % at 6.5 µM; 0.48% of 360,000 active; AID 540295, 2011;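 active means inhibition above its plate's cutoff, the mean of tested wells on that plate plus 3 SD, cut at about 29% in these data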
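Material: human MC4R-expressing U2OS cells. Probe or stimulus: Melanotan II challenge. Dosing: 6.5 µM single dose. Times: 30-min compound, 1-h challenge, 1-h detection, room temperature. Technique: TR-FRET with Eu-cAMP and labeled anti-cAMP, 671 nm. Replication: singlicate.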
Myeloid diff MLP = induction of myeloid progenitor differentiation, primary screen, cell-based, flow cytometry, MLPCN library. calls only at 10 µM. AID 624256, 2012. ER-HoxA9 myeloid progenitors, lysozyme-GFP differentiation. 1% of 360,000 active;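 active means normalized GFP-positive differentiation at or above the plate's own cutoff, the solvent-only control mean plus 3 SD; inconclusive means no clear call, values can overlap the other calls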;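 further: cells exposed to compound for four days before flow analysis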
Hits are given with their value; 0 = inactive; ? = inconclusive; - = not tested or not shown; + = active, no number.

SMILES	MC4R barr agon	EBI2 antag	Exocytosis inh	MC4R antagonist	Myeloid diff MLP
COc1ccc(CCNc2ccncn2)cc1	0	0	0	0	0
O=C(CCC(=O)n1ncc2ccccc21)N1CCCCC1	0	0	0	0	+
Cc1nc(N/N=C/c2ccc(Br)cc2)cc(N2CCOCC2)n1	8.3	0	0	0	0
CC1CCN(CC(=O)Nc2ccc(S(=O)(=O)N3CCC(C)CC3)cc2)CC1	0	0	0	0	0
COc1cc(-c2cc(-c3ccc(N)cc3)[nH]c(=O)c2C#N)cc(OC)c1OC	0	0	0	0	+
CCOc1ccc(C(=O)Nc2cnn(Cc3ccc(Cl)c(Cl)c3)c2)cc1	0	0	0	0	0
CCCN1CCN(C(=O)c2cc3c(s2)-c2ccccc2OC3)CC1	0	88	0	0	0
COc1cc(/C=C2\CCC/C(=C\c3ccc(O)c(OC)c3)C2=O)ccc1O	30	0	0	0	0
CC(C)COc1cccc(-c2cc(C(=O)N/N=C/c3ccncc3)c3ccccc3n2)c1	9.6	0	0	0	0
Cc1cc(NC(=O)c2ccc(COc3ccc(Cl)c(C)c3)o2)no1	9.4	0	0	0	0
COCCN1C(=O)N(c2cccc(C)c2)C(=O)C1CC(=O)Nc1ccc(OC)cc1 (stereo not drawn)	0	0	0	0	0
N#CCc1ccc(Oc2ncccn2)cc1	0	0	0	0	0
COc1cccc(NC(=O)Cc2nnc(SCC(=O)NC3CCCCC3)n2C)c1	0	0	0	0	0
Cc1cc(Cl)ccc1N=c1ssnc1Cl	0	38	0	0	0
CN1C(=O)[C@H]2[C@@H](c3ccc(C(F)(F)F)cc3)N[C@]3(CCCN(CC4CCCCC4)C3=O)[C@H]2C1=O	0	0	0	0	0
COc1ccc(S(=O)(=O)NN(C)c2ncc(C(F)(F)F)cc2Cl)cc1	0	0	0	0	0
COc1ccc(CNC(=O)C(c2ccc(C)o2)N(C(=O)c2snc(C(N)=O)c2N)c2ccccc2OC)cc1 (stereo not drawn)	0	0	73	0	0
COc1ccc(CN2C[C@@H](CO)O[C@@H](n3cnc4c(NCCO)ncnc43)C2)cc1	0	0	0	0	0
Cn1cc(S(=O)(=O)CC(=O)Nc2ccc3c(c2)OCCO3)c2ccccc21	0	0	0	0	0
c1ccc(C[C@H]2CN=C(Nc3ccccc3)N2CC2CCCC2)cc1	-	0	0	-	0
COc1cc(/C=C/C(=O)CC(=O)/C=C/c2ccc(O)c(OC)c2)ccc1O	0	0	84	0	0
CC(C)(C)Cc1c(-c2ccc(F)cc2)nc2ccc(Cl)cn12	0	0	0	0	0
O=C(CN1CCN(Cc2ccccc2)CC1)N/N=C/c1ccccc1F	0	0	0	0	0
N#Cc1ccc(Nc2nc(-c3ccc(O)cc3O)cs2)cc1C(F)(F)F	20	56	0	0	0
C[C@H]1CN([C@@H](C)CO)C(=O)c2cccc(NS(=O)(=O)c3ccc(F)cc3)c2O[C@H]1CN(C)Cc1ccc(Cl)c(Cl)c1	0	0	0	0	0
SMILES	MC4R barr agon	EBI2 antag	Exocytosis inh	MC4R antagonist	Myeloid diff MLP
Cc1cc(C)c2c(c1)/C(=N\N=c1\sc3ccccc3n1C)C(=O)N2	0	0	0	0	+
Cc1cccc(N(Cc2ccccc2)C(=O)CCl)c1	21.8	0	0	0	0
O=C(NCC(c1ccco1)N1CCN(c2ccc(F)cc2)CC1)OCc1ccccc1 (stereo not drawn)	8.3	0	0	0	0
Cc1nnc(N2CCCC(C(=O)Nc3cc(F)ccc3F)C2)c2nn(-c3ccccc3)c(C)c12 (stereo not drawn)	0	0	0	0	0
Cc1cn([C@H]2C[C@H](N=[N+]=[N-])[C@@H](CO)O2)c(=O)[nH]c1=O	0	0	0	0	+
CNC(=O)c1ccc(CN(C)C(=O)c2cccc(S(=O)(=O)N3CCc4ccccc4C3)c2)cc1	0	0	0	0	0
COc1cccc(-c2cc(C(=O)Nc3cc(C)on3)no2)c1	8.5	0	0	0	0
CC(=O)c1cccc(NC(=O)N2CCCC2C(=O)Nc2ccc3c(c2)OCO3)c1 (stereo not drawn)	0	0	0	0	0
Cc1ccc(Nc2ncnc3sc(C)c(C)c23)cc1C	0	0	0	0	+
CC(C)(C)OC(=O)n1cc(/C=N/NC(=O)c2ccco2)c2ccccc21	0	0	0	0	+
CCN1C(=O)/C(=C/c2ccc(C)o2)N(C)C1=S	0	0	58.0	0	0
COc1cc(CN2CCC(C(=O)NC(c3ccc(F)cc3)c3ccc4ccccc4n3)CC2)cc(OC)c1 (stereo not drawn)	0	0	0	0	0
CCOc1ccc(N(CC(=O)NCCSc2ccccn2)S(C)(=O)=O)cc1	0	0	0	0	0
CCOc1ccc2nc(SCC(=O)N3c4ccccc4Sc4ccccc43)c(C#N)cc2c1	0	0	0	0	+
O=C(C1CC(=O)N(c2ccc3c(c2)OCCO3)C1)N1CCN(S(=O)(=O)c2cccc(F)c2)CC1 (stereo not drawn)	0	0	0	0	0
Cc1cc(C)c(C#N)c(Sc2nc(C)c([N+](=O)[O-])c(C)c2C#N)n1	-	0	0	-	+
COc1cc(OC)c2c(-c3cccc(-c4cccc(C)c4)c3)cc(=O)oc2c1	0	0	0	0	+
O=C(NCc1ccc2c(c1)OCO2)C1CCCN(S(=O)(=O)c2cccc3nonc23)C1 (stereo not drawn)	0	0	0	0	0
CC(C)(C)C(=O)c1sc2nc(-c3cccs3)cc(C(F)(F)F)c2c1N	0	0	0	0	+
Cc1c(C(=O)Nc2cccnc2Cl)oc2ccccc12	11	0	0	0	0
CC1CC(C)CN(CCCNC(=O)c2cc3c(s2)-c2ccccc2OC3)C1 (stereo not drawn)	0	0	0	0	?
N/C(=N/OC(=O)c1ccc(Cl)cc1)c1ncc([N+](=O)[O-])s1	0	0	0	0	+
CC(C)CC(=O)Nc1cc2c3c(c1)CCN3C(=O)CC2	0	0	0	0	+
